Laboratory results reported in ChEMBL document CHEMBL1133306, “Discovery of a new class of p38 kinase inhibitors” (Bioorg Med Chem Lett, 2000).

How the values were obtained:
[1] = molecular target: T1, Mitogen-activated protein kinase 14 (Homo sapiens, UniProt Q16539); assay: Inhibitory activity against Mitogen-activated protein kinase p38 alpha 2 (expressed Escherichia coli) at concentration of 500 nM
In short: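 Activated p38 α2 (0.05 µg/well) phosphorylating myelin basic protein (10 µg/well) in 25 mM HEPES pH 7.4, 20 mM MgCl₂, 150 mM NaCl. Compounds were added from 10% DMSO in water. Reactions were started with 10 µM ATP plus 0.2 µCi [γ-33P]ATP per well, run 35 min at 32 °C, and stopped with HCl. Filter-bound ³³P was counted by scintillation.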

[2] = molecular target: T1, Mitogen-activated protein kinase 14; assay: Inhibitory activity against Mitogen-activated protein kinase p38 alpha 2 expressed in Escherichia coli.
[3] = system: SW1353; assay: Compound was evaluated for its ability to inhibit IL-6 production in SW1353 cells treated with cytokines IL-1 and TNF; type: functional, cell-based; settings: Homo sapiens

T1 sequence (Q16539 whole entry): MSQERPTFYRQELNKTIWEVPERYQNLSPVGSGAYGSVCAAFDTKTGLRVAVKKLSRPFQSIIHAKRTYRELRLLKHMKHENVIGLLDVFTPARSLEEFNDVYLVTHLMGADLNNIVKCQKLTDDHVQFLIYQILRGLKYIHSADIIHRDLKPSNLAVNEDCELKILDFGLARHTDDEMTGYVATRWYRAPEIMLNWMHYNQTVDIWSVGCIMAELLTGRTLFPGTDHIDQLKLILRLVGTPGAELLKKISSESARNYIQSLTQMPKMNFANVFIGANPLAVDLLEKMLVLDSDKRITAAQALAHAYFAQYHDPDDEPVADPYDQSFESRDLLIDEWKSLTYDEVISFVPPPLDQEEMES

| Structure (SMILES) | inhibition [1] | IC50 [2] | IC50 [3] |
| --- | --- | --- | --- |
| CC(=O)Nc1cccc(NC(=O)Nc2cc(C(C)(C)C)no2)c1 | 11% |  |  |
| CCC(C)(C)c1cc(NC(=O)Nc2cccc(Cl)c2Cl)on1 | 83% | 120 nM |  |
| CC(C)(C)c1cc(NC(=O)Nc2ccccc2C(F)(F)F)no1 | 36% |  |  |
| CC(=O)Nc1cccc(NC(=O)Nc2cc(C(C)(C)C)on2)c1 | 18% |  |  |
| O=C(Nc1cc(C23CC4CC(CC(C4)C2)C3)no1)Nc1cccc(Cl)c1Cl | 9% |  |  |
| CC(C)(C)c1cc(NC(=O)Nc2ccccc2)no1 | 33% |  |  |
| Cc1cccc(NC(=O)Nc2cc(C(C)(C)C)on2)c1C | 54% |  |  |
| CC(C)c1cc(NC(=O)Nc2cccc(Cl)c2Cl)on1 | 62% | 290 nM |  |
| CC(C)(C)c1cc(NC(=O)Nc2cccc(Cl)c2Cl)cs1 | 76% | 160 nM |  |
| CC(=O)Nc1ccc(NC(=O)Nc2cc(C(C)(C)C)no2)cc1 | 20% |  |  |
| Cc1cc(NC(=O)Nc2cccc(Cl)c2Cl)on1 | 4% |  |  |
| CC(C)(C)c1cc(NC(=O)Nc2ccc(C(F)(F)F)cc2)no1 | 39% |  |  |
| CC(C)(C)c1cc(NC(=O)Nc2cccc(Cl)c2Cl)no1 | 88% | 58 nM | 1200 nM |
| CC(C)(C)c1ccc(NC(=O)Nc2cccc(Cl)c2Cl)s1 | 82% | 120 nM |  |
| CC(C)(C)c1cc(NC(=O)Nc2ccc(Cl)c(Cl)c2)on1 | 62% | 220 nM |  |
| CC(C)(C)c1cc(NC(=O)Nc2cc(Br)cc(Br)c2)no1 |  | 710 nM |  |

| Structure (SMILES) | inhibition [1] | IC50 [2] | IC50 [3] |
| --- | --- | --- | --- |
| Cc1cc(F)ccc1-c1cc(N(C(N)=O)c2c(Cl)cccc2Cl)ccc1CO |  | 2 nM |  |
| CCC(C)(C)c1noc(NC(=O)Nc2cccc(Cl)c2Cl)c1C | 18% |  |  |
| CC(C)(C)c1cc(NC(=O)Nc2cccc(Cl)c2Cl)on1 | 93% | 36 nM |  |
| Cc1cccc(NC(=O)Nc2cc(C(C)(C)C)no2)c1C | 49% |  |  |
| CCCCc1cc(NC(=O)Nc2cccc(Cl)c2Cl)on1 | 33% | 1100 nM |  |
| O=C(Nc1cc(C2CCC2)no1)Nc1cccc(Cl)c1Cl | 57% | 370 nM |  |
| CC(C)(C)c1cc(NC(=O)Nc2ccc(F)cc2)on1 | 41% |  |  |
| CC(C)(C)c1nnc(NC(=O)Nc2cccc(Cl)c2Cl)s1 | 1% |  |  |
| CC(C)(C)c1cc(NC(=O)Nc2ccc(Cl)cc2C(F)(F)F)no1 | 9% |  |  |
| CC(C)(C)c1cc(NC(=O)Nc2ccc(C(F)(F)F)cc2)on1 | 77% | 200 nM |  |
| Cc1c(C(C)(C)C)noc1NC(=O)Nc1cccc(Cl)c1Cl | 18% |  |  |
| CC(C)(C)c1cc(NC(=O)Nc2ccc(F)cc2)no1 | 74% | 190 nM |  |
| CC(=O)Nc1ccc(NC(=O)Nc2cc(C(C)(C)C)on2)cc1 | 14% |  |  |
| Cc1c(C(C)C)noc1NC(=O)Nc1cccc(Cl)c1Cl | 34% | 920 nM |  |
| CC(C)(C)c1cc(NC(=O)Nc2ccc(Cl)cc2)on1 | 68% | 260 nM |  |
| CC(C)(C)Cc1cc(NC(=O)Nc2cccc(Cl)c2Cl)on1 | 81% | 120 nM |  |
